Source: ChEMBL document CHEMBL1154120, “Synthesis and properties of nucleoside derivatives acylated by chemically stable 2-(trimethylsilyl)benzoyl group” (Bioorg Med Chem, 2009)

Tests used:
Type in all cases: physicochemical
[1] = Chemical stability in NH3-EtOH (9:1, v/v) at room temperature assessed as time taken for complete hydrolysis
Summary of the method: (§1)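 Nucleoside derivatives carrying 2-substituted benzoyl masking groups were kept in the basic solution. The time until hydrolysis was complete was recorded. Substrates showing no change over a 24 h observation window were scored as stable at 24 h.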

[2] = Chemical stability in NH3-EtOH (9:1, v/v) at 55 deg C assessed as time taken for complete hydrolysis; summary of the method: as §1
[3] = Chemical stability in 0.5 M NaOH/EtOH solution at room temperature assessed as time taken for complete hydrolysis; summary of the method: as §1
[4] = Chemical stability in 2 M NaOH/EtOH solution at room temperature assessed as time taken for complete hydrolysis; summary of the method: as §1
[5] = Chemical stability in 1.5 M NaOMe/MeOH solution at room temperature assessed as time taken for complete hydrolysis; summary of the method: as §1

Cc1cn([C@H]2C[C@H](O)[C@@H](COC(=O)c3ccccc3C(C)(C)C)O2)c(=O)[nH]c1=O
Stability [1]: > 24 h
Stability [2]: > 24 h
Stability [3]: 24 h
Stability [4]: 4 h

Cc1ccccc1C(=O)OC[C@H]1O[C@@H](n2cc(C)c(=O)[nH]c2=O)C[C@@H]1O
Stability [1]: 24 h
Stability [2]: 10 h
Stability [3]: 1 h
Stability [4]: 0.25 h

C[Si](C)(C)c1ccccc1C(=O)O[C@@H]1[C@H](O)[C@@H](CO)O[C@H]1n1ccc(=O)[nH]c1=O
Stability [1]: 48 h
Stability [2]: 8 h

Cc1cn([C@H]2C[C@H](O)[C@@H](COC(=O)c3ccccc3[Si](C)(C)C)O2)c(=O)[nH]c1=O
Stability [1]: > 24 h
Stability [2]: > 24 h
Stability [3]: 24 h
Stability [4]: 4 h

C[Si](C)(C)c1ccccc1C(=O)Nc1ccn([C@H]2C[C@H](O)[C@@H](CO)O2)c(=O)n1
Stability [2]: > 24 h
Stability [4]: > 24 h
Stability [5]: > 24 h

Cc1cn([C@H]2C[C@H](O)[C@@H](COC(=O)C=C[Si](C)(C)C)O2)c(=O)[nH]c1=O
Stability [1]: 12 h
Stability [2]: 4 h
